Measured values published in ChEMBL document CHEMBL4033712, “Synthesis and biological evaluation of new C-12(α/β)-(N-) sulfamoyl-phenylamino-14-deoxy-andrographolide derivatives as potent anti-cancer agents” (Bioorg Med Chem Lett, 2017).

Columns and labels:
Type in all cases: functional
[1] = system: BT-549; assay: Anticancer activity against human BT549 cells assessed as cell growth at 10 uM after 48 hrs by sulforhodamine B assay relative to control; conditions: BT-549, 48 h, read-out: Activity
How it was run: (§1)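 Single-dose NCI-60 panel screen: compound added at 10 µM and the culture incubated 48 h. The end point was read by protein staining with sulforhodamine B. The value is percent growth of treated cells relative to untreated control cells, reported as a mean graph across the panel.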

[2] = system: MCF7; assay: Anticancer activity against human MCF7 cells assessed as cell growth at 10 uM after 48 hrs by sulforhodamine B assay relative to control; conditions: MCF7, 48 h, read-out: Activity; how it was run: as §1
[3] = system: HL-60(TB); assay: Anticancer activity against human HL-60(TB) cells assessed as cell growth at 10 uM after 48 hrs by sulforhodamine B assay relative to control; conditions: HL-60, 48 h, read-out: Activity
How it was run: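 NCI-60 human tumour panel single-dose screen: cells exposed to 10 µM compound for 48 h. Growth end point read with sulforhodamine B protein-binding dye. Expressed as percent growth of treated cells versus untreated control cells.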

[4] = system: M14; assay: Growth inhibition of human M14 cells incubated for 48 hrs by sulforhodamine B assay; conditions: M14, 48 h; for CC50: read-out: LC50 (the source's name)
How it was run: (§2)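 NCI-60 five-dose screen at 0.01, 0.1, 1, 10 and 100 µM, 48 h incubation, sulforhodamine B end point. GI50 (50% decrease in net growth), TGI (total growth inhibition) and LC50 (net 50% loss of initial cells) taken from log concentration versus % growth inhibition curves.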

[5] = system: SK-MEL-5; assay: Anticancer activity against human SK-MEL-5 cells assessed as cell growth at 10 uM after 48 hrs by sulforhodamine B assay relative to control; conditions: SK-MEL-5, 48 h, read-out: Activity; how it was run: as §1
[6] = system: NCI-H460; assay: Anticancer activity against human NCI-H460 cells assessed as cell growth at 10 uM after 48 hrs by sulforhodamine B assay relative to control; conditions: NCI-H460, 48 h, read-out: Activity; how it was run: as §1
[7] = system: OVCAR-4; assay: Anticancer activity against human OVCAR4 cells assessed as cell growth at 10 uM after 48 hrs by sulforhodamine B assay relative to control; conditions: OVCAR-4, 48 h, read-out: Activity; how it was run: as §1
[8] = system: IGROV-1; assay: Anticancer activity against human IGROV1 cells assessed as cell growth at 10 uM after 48 hrs by sulforhodamine B assay relative to control; conditions: IGROV-1, 48 h, read-out: Activity; how it was run: as §1
[9] = system: COLO 205; assay: Anticancer activity against human COLO205 cells assessed as cell growth at 10 uM after 48 hrs by sulforhodamine B assay relative to control; conditions: COLO 205, 48 h, read-out: Activity; how it was run: as §1
[10] = system: OVCAR-4; assay: Growth inhibition of human OVCAR4 cells incubated for 48 hrs by sulforhodamine B assay; conditions: OVCAR-4, 48 h; how it was run: as §2
[11] = system: SW-620; assay: Anticancer activity against human SW620 cells assessed as cell growth at 10 uM after 48 hrs by sulforhodamine B assay relative to control; conditions: SW-620, 48 h, read-out: Activity
How it was run: (§3)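 NCI-60 single-dose screen: compound added at 10 µM, cultures incubated 48 h. End point by sulforhodamine B protein-binding dye. Value reported as percent growth of treated cells relative to untreated control cells.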

[12] = system: A498; assay: Anticancer activity against human A498 cells assessed as cell growth at 10 uM after 48 hrs by sulforhodamine B assay relative to control; conditions: A498, 48 h, read-out: Activity; how it was run: as §1
[13] = system: DU-145; assay: Anticancer activity against human DU145 cells assessed as cell growth at 10 uM after 48 hrs by sulforhodamine B assay relative to control; conditions: DU-145, 48 h, read-out: Activity; how it was run: as §1
[14] = system: OVCAR-5; assay: Growth inhibition of human OVCAR5 cells incubated for 48 hrs by sulforhodamine B assay; conditions: OVCAR-5, 48 h; how it was run: as §2
[15] = system: K562; assay: Anticancer activity against human K562 cells assessed as cell growth at 10 uM after 48 hrs by sulforhodamine B assay relative to control; conditions: K562, 48 h, read-out: Activity; how it was run: as §1
[16] = system: MDA-MB-231; assay: Anticancer activity against human MDA-MB-231 cells assessed as cell growth at 10 uM after 48 hrs by sulforhodamine B assay relative to control; conditions: MDA-MB-231, 48 h, read-out: Activity; how it was run: as §1
[17] = system: MDA-MB-468; assay: Anticancer activity against human MDA-MB-468 cells assessed as cell growth at 10 uM after 48 hrs by sulforhodamine B assay relative to control; conditions: MDA-MB-468, 48 h, read-out: Activity; how it was run: as §1
[18] = system: NCI/ADR-RES; assay: Anticancer activity against human NCI/ADR-RES cells assessed as cell growth at 10 uM after 48 hrs by sulforhodamine B assay relative to control; conditions: read-out: Activity; how it was run: as §1
[19] = system: A498; assay: Growth inhibition of human A498 cells incubated for 48 hrs by sulforhodamine B assay; conditions: A498, 48 h; how it was run: as §2
[20] = system: NCI-H23; assay: Anticancer activity against human NCI-H23 cells assessed as cell growth at 10 uM after 48 hrs by sulforhodamine B assay relative to control; conditions: NCI-H23, 48 h, read-out: Activity; how it was run: as §1
[21] = system: SK-OV-3; assay: Anticancer activity against human SKOV3 cells assessed as cell growth at 10 uM after 48 hrs by sulforhodamine B assay relative to control; conditions: SK-OV-3, 48 h, read-out: Activity; how it was run: as §1
[22] = system: SNB-75; assay: Anticancer activity against human SNB75 cells assessed as cell growth at 10 uM after 48 hrs by sulforhodamine B assay relative to control; conditions: SNB-75, 48 h, read-out: Activity; how it was run: as §3
[23] = system: NCI-H322M; assay: Anticancer activity against human NCI-H322M cells assessed as cell growth at 10 uM after 48 hrs by sulforhodamine B assay relative to control; conditions: read-out: Activity; how it was run: as §1
[24] = system: MDA-MB-435; assay: Anticancer activity against human MDA-MB-435 cells assessed as cell growth at 10 uM after 48 hrs by sulforhodamine B assay relative to control; conditions: MDA-MB-435, 48 h, read-out: Activity; how it was run: as §1
[25] = system: KM12; assay: Anticancer activity against human KM12 cells assessed as cell growth at 10 uM after 48 hrs by sulforhodamine B assay relative to control; conditions: KM12, 48 h, read-out: Activity; how it was run: as §1
[26] = system: A549; assay: Anticancer activity against human A549/ATCC cells assessed as cell growth at 10 uM after 48 hrs by sulforhodamine B assay relative to control; conditions: A549, 48 h, read-out: Activity; how it was run: as §1
[27] = system: MOLT-4; assay: Growth inhibition of human MOLT4 cells incubated for 48 hrs by sulforhodamine B assay; conditions: MOLT-4, 48 h; for CC50: read-out: LC50 (the source's name); how it was run: as §2
[28] = system: RXF 393; assay: Anticancer activity against human RXF393 cells assessed as cell growth at 10 uM after 48 hrs by sulforhodamine B assay relative to control; conditions: RXF 393, 48 h, read-out: Activity; how it was run: as §1
[29] = system: HCT-116; assay: Anticancer activity against human HCT116 cells assessed as cell growth at 10 uM after 48 hrs by sulforhodamine B assay relative to control; conditions: HCT-116, 48 h, read-out: Activity; how it was run: as §1

C=C1CC[C@@H]2[C@](C)(COC(C)=O)[C@H](OC(C)=O)CC[C@@]2(C)[C@H]1CC(Nc1ccc(S(=O)(=O)Nc2ncccn2)cc1)C1=CCOC1=O (some centres not stated)
growth at 10 µM [1]: -32%
growth at 10 µM [2]: -19.6%
growth at 10 µM [3]: -17.2%
GI50 [4]: 1.44 µM
TGI [4]: 3.98 µM
CC50 [4]: 15.9 µM
growth at 10 µM [5]: 24.1%
growth at 10 µM [6]: 18.1%
growth at 10 µM [7]: 42.7%
growth at 10 µM [8]: 7.21%
growth at 10 µM [9]: -12.1%
GI50 [10]: 1.85 µM
LC50 [10]: 19.3 µM
TGI [10]: 5.26 µM
growth at 10 µM [11]: -70%
growth at 10 µM [12]: 79%
growth at 10 µM [13]: 14.9%
GI50 [14]: 1.98 µM
LC50 (concentration causing net 50% loss of initial cells) [14]: 7.47 µM
TGI [14]: 3.85 µM
growth at 10 µM [15]: 4.6%
growth at 10 µM [16]: -1.01%
growth at 10 µM [17]: -54%
growth at 10 µM [18]: 16.1%
GI50 [19]: 12.3 µM
LC50 (concentration giving net 50% loss of initial cells) [19]: 49.9 µM
TGI [19]: 24.7 µM
growth at 10 µM [20]: 29.6%
growth at 10 µM [21]: 84.7%
growth at 10 µM [22]: 25.6%
growth at 10 µM [23]: 50.9%
growth at 10 µM [24]: -14.8%
growth at 10 µM [25]: -13.2%
growth at 10 µM [26]: 44.7%
GI50 [27]: 2.27 µM
TGI [27]: 8.37 µM
CC50 [27]: > 100 µM
growth at 10 µM [28]: -70%
growth at 10 µM [29]: -55%

C=C1CC[C@@H]2[C@](C)(COC(C)=O)[C@H](OC(C)=O)CC[C@@]2(C)[C@H]1CC(Nc1ccc(S(=O)(=O)Nc2ccc(Cl)nn2)cc1)C1=CCOC1=O (some centres not stated)
growth at 10 µM [1]: -9.45%
growth at 10 µM [2]: 16.8%
growth at 10 µM [3]: -17.5%
GI50 [4]: 1.45 µM
TGI [4]: 3.41 µM
CC50 [4]: 8.04 µM
growth at 10 µM [5]: 35.8%
growth at 10 µM [6]: 14.5%
growth at 10 µM [7]: 30.9%
growth at 10 µM [8]: 43.3%
growth at 10 µM [9]: 18%
GI50 [10]: 1.47 µM
LC50 [10]: 6.82 µM
TGI [10]: 3.17 µM
growth at 10 µM [11]: -37.7%
growth at 10 µM [12]: 89%
growth at 10 µM [13]: 40.2%
GI50 [14]: 2.01 µM
LC50 (concentration causing net 50% loss of initial cells) [14]: 8.63 µM
TGI [14]: 4.16 µM
growth at 10 µM [15]: 6.81%
growth at 10 µM [16]: 23.8%
growth at 10 µM [17]: -32.3%
growth at 10 µM [18]: 16.7%
GI50 [19]: 1.4 µM
LC50 (concentration giving net 50% loss of initial cells) [19]: 15.6 µM
TGI [19]: 4.26 µM
growth at 10 µM [20]: 58.2%
growth at 10 µM [21]: 86.1%
growth at 10 µM [22]: 25.2%
growth at 10 µM [23]: 57%
growth at 10 µM [24]: 8.13%
growth at 10 µM [25]: 27%
growth at 10 µM [26]: 61.6%
GI50 [27]: 1.96 µM
TGI [27]: > 100 µM
CC50 [27]: > 100 µM
growth at 10 µM [28]: -13.4%
growth at 10 µM [29]: -34.1%

C=C1CC[C@@H]2[C@](C)(COC(C)=O)[C@H](OC(C)=O)CC[C@@]2(C)[C@H]1CC(Nc1ccc(S(=O)(=O)Nc2nccc(C)n2)cc1)C1=CCOC1=O (some centres not stated)
growth at 10 µM [1]: -2.66%
growth at 10 µM [2]: 0.14%
growth at 10 µM [3]: -17.3%
GI50 [4]: 2.81 µM
TGI [4]: 10.8 µM
CC50 [4]: 72.6 µM
growth at 10 µM [5]: 45%
growth at 10 µM [6]: 46.9%
growth at 10 µM [7]: 32.3%
growth at 10 µM [8]: 25.8%
growth at 10 µM [9]: 9.64%
GI50 [10]: 4.37 µM
LC50 [10]: 41.4 µM
TGI [10]: 15.8 µM
growth at 10 µM [11]: -49.6%
growth at 10 µM [12]: 96.8%
growth at 10 µM [13]: 38.5%
GI50 [14]: 3.86 µM
LC50 (concentration causing net 50% loss of initial cells) [14]: 42.2 µM
TGI [14]: 12.8 µM
growth at 10 µM [15]: 3.62%
growth at 10 µM [16]: 13.3%
growth at 10 µM [17]: -45.8%
growth at 10 µM [18]: 20.9%
GI50 [19]: 14.8 µM
LC50 (concentration giving net 50% loss of initial cells) [19]: 54.4 µM
TGI [19]: 28.4 µM
growth at 10 µM [20]: 48.4%
growth at 10 µM [21]: 101%
growth at 10 µM [22]: 9.66%
growth at 10 µM [23]: 64.8%
growth at 10 µM [24]: 0.23%
growth at 10 µM [25]: 13.2%
growth at 10 µM [26]: 63.4%
GI50 [27]: 3.22 µM
TGI [27]: 17.9 µM
CC50 [27]: > 100 µM
growth at 10 µM [28]: -38.3%
growth at 10 µM [29]: -32.2%
